Reference: ChEMBL document CHEMBL2380254, “Optimization of tocotrienols as antiproliferative and antimigratory leads” (Eur J Med Chem, 2013)

Columns and labels:
NCI-H226 = assay: Growth inhibition of human NCI-H226 cells assessed as cell growth at 10 uM after 48 hrs by sulforhodamine B assay; assay type: functional; details: NCI-H226, 48 h, read-out: Activity
Summary of the method: (§1)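 Single-dose NCI-60 screen: adherent cells in RPMI 1640 with 5% FBS were exposed to 10 µM for 48 h at 37 °C after a 24 h preincubation. They were fixed in situ with cold TCA (10% final), stained with 0.4% SRB in 1% acetic acid, solubilized in 10 mM Tris base, and read at 515 nm. Percent growth was taken relative to time-zero and control plates.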

SF-295 = assay: Growth inhibition of human SF295 cells assessed as cell growth at 10 uM after 48 hrs by sulforhodamine B assay; assay type: functional; details: SF-295, 48 h, read-out: Activity; summary of the method: as §1
HOP-62 = assay: Growth inhibition of human HOP62 cells assessed as cell growth at 10 uM after 48 hrs by sulforhodamine B assay; assay type: functional; details: HOP-62, 48 h, read-out: Activity
Summary of the method: (§2)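 NCI-60 single-dose screen at 10 µM: cells in RPMI 1640 with 5% FBS, preincubated 24 h, then exposed 48 h at 37 °C. TCA fixation (16% final for suspension cells), SRB staining, absorbance 515 nm. Percent growth relative to time-zero and untreated control plates; negative values indicate cell kill.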

MDA-MB-231 = assay: Growth inhibition of human MDA-MB-231 cells assessed as cell growth at 10 uM after 48 hrs by sulforhodamine B assay; assay type: functional; details: MDA-MB-231, 48 h, read-out: Activity; summary of the method: as §1
PC-3 = assay: Growth inhibition of human PC3 cells after 48 hrs by sulforhodamine B assay; assay type: functional; details: PC-3, 48 h
Summary of the method: (§3)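 NCI-60 panel cells grown in RPMI 1640 with 5% FBS and 2 mM L-glutamine, seeded at 5000–40,000 cells/well and preincubated 24 h. Five 10-fold dilutions (0.001–100 µM) from DMSO stocks were added for 48 h at 37 °C. Adherent cells were fixed with cold TCA (10% final) for 60 min at 4 °C, stained with 0.4% SRB, and read at 515 nm. GI50 was set where 100×(T−T0)/(C−T0)=50.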

ACHN = assay: Growth inhibition of human ACHN cells assessed as cell growth at 10 uM after 48 hrs by sulforhodamine B assay; assay type: functional; details: read-out: Activity; summary of the method: as §2
SN12C = assay: Growth inhibition of human SN12C cells after 48 hrs by sulforhodamine B assay; assay type: functional
Summary of the method: (§4)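 NCI-60 five-dose screen. Cells were grown in RPMI 1640 with 5% FBS and 2 mM L-glutamine, plated at 5000–40,000 cells/well and incubated 24 h before dosing, with T0 plates TCA-fixed. DMSO stocks were diluted to doses of […] and exposed 48 h at 37 °C, 5% CO2. Cells were fixed with cold TCA (final 10%, 60 min, 4 °C), stained with 0.4% SRB in 1% acetic acid for 10 min, solubilized in 10 mM trizma base and read at 515 nm. GI50 is where 100×(T−T0)/(C−T0)=50.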

HL-60(TB) = assay: Growth inhibition of human HL-60(TB) cells assessed as cell growth at 10 uM after 48 hrs by sulforhodamine B assay; assay type: functional; details: HL-60, 48 h, read-out: Activity
Summary of the method: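 NCI-60 single-dose screen run at 10 µM on HL-60(TB) suspension cells in RPMI 1640 with 5% FBS and 2 mM L-glutamine. Cells were preincubated for 24 h, with a time-zero plate fixed then. Exposure lasted 48 h at 37 °C. Settled cells were fixed with TCA (16% final), stained with SRB and read at 515 nm. Percent growth is relative to control and T0.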

UO-31 = assay: Growth inhibition of human UO31 cells after 48 hrs by sulforhodamine B assay; assay type: functional; details: UO-31, 48 h; summary of the method: as §4
RXF 393 = assay: Growth inhibition of human RXF393 cells assessed as cell growth at 10 uM after 48 hrs by sulforhodamine B assay; assay type: functional; details: RXF 393, 48 h, read-out: Activity; summary of the method: as §1
SK-MEL-2 = assay: Growth inhibition of human SK-MEL-2 cells assessed as cell growth at 10 uM after 48 hrs by sulforhodamine B assay; assay type: functional; details: SK-MEL-2, 48 h, read-out: Activity; summary of the method: as §1
MCF7 = assay: Antiproliferative activity against human MCF7 cells by MTT assay; assay type: functional, cell-based
Summary of the method: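 Cells plated at 8 × 10^3/well (MDA-MB-231) or 10^4/well (MCF7) in 96-well plates. Compounds fed in media with 5% FBS (MDA-MB-231) or 1% FBS (MCF7). MTT read-out of viable cells.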

NCI-H23 = assay: Growth inhibition of human NCI-H23 cells assessed as cell growth at 10 uM after 48 hrs by sulforhodamine B assay; assay type: functional; details: NCI-H23, 48 h, read-out: Activity; summary of the method: as §1
HT-29 = assay: Growth inhibition of human HT-29 cells after 48 hrs by sulforhodamine B assay; assay type: functional; details: HT-29, 48 h
Summary of the method: (§5)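 NCI-60 screen: cells in RPMI 1640 with 5% FBS and 2 mM glutamine, 5000–40,000 cells/well, preincubated 24 h. Five concentrations (10-fold dilutions; 100 to 0.001 µM) applied for 48 h at 37 °C. TCA fixation, SRB stain, absorbance at 515 nm. Time-zero plates included; GI50 where 100×(T−T0)/(C−T0)=50.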

SW-620 = assay: Growth inhibition of human SW620 cells assessed as cell growth at 10 uM after 48 hrs by sulforhodamine B assay; assay type: functional; details: SW-620, 48 h, read-out: Activity
Summary of the method: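 Single-dose NCI-60 test at 10 µM. Cells were grown in RPMI 1640 with 5% FBS and 2 mM L-glutamine, preincubated 24 h, with T0 plates TCA-fixed. Exposure was 48 h at 37 °C, 5% CO2. Cells were fixed with cold TCA (final 10%, 4 °C, 60 min), stained with SRB and read at 515 nm. Percent growth was taken relative to T0 and untreated control; negative values denote cell kill.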

RPMI-8226 = assay: Growth inhibition of human RPMI8226 cells assessed as cell growth at 10 uM after 48 hrs by sulforhodamine B assay; assay type: functional; details: RPMI-8226, 48 h, read-out: Activity
Summary of the method: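 Single 10 µM dose applied to suspension cells in RPMI 1640 with 5% FBS and 2 mM L-glutamine for 48 h at 37 °C. Settled cells were fixed with 80% TCA (16% final), stained with SRB, and read at 515 nm. Percent growth was calculated against time-zero and untreated control optical densities.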

MDA-MB-468 = assay: Growth inhibition of human MDA-MB-468 cells after 48 hrs by sulforhodamine B assay; assay type: functional; details: MDA-MB-468, 48 h; summary of the method: as §3
OVCAR-3 = assay: Growth inhibition of human OVCAR3 cells assessed as cell growth at 10 uM after 48 hrs by sulforhodamine B assay; assay type: functional; details: OVCAR-3, 48 h, read-out: Activity; summary of the method: as §1
T47D = assay: Growth inhibition of human T47D cells after 48 hrs by sulforhodamine B assay; assay type: functional; summary of the method: as §4
786-0 = assay: Growth inhibition of human 786-0 cells after 48 hrs by sulforhodamine B assay; assay type: functional; details: 786-0, 48 h; summary of the method: as §5
HCT-15 = assay: Growth inhibition of human HCT15 cells after 48 hrs by sulforhodamine B assay; assay type: functional; details: HCT-15, 48 h; summary of the method: as §5

| Structure (SMILES) | growth at 10 µM (NCI-H226) | growth at 10 µM (SF-295) | growth at 10 µM (HOP-62) | growth at 10 µM (MDA-MB-231) | GI50 (PC-3) | growth at 10 µM (ACHN) | GI50 (SN12C) | growth at 10 µM (HL-60(TB)) | GI50 (UO-31) | growth at 10 µM (RXF 393) | growth at 10 µM (SK-MEL-2) | IC50 (MCF7) | growth at 10 µM (NCI-H23) | GI50 (HT-29) | growth at 10 µM (SW-620) | growth at 10 µM (RPMI-8226) | GI50 (MDA-MB-468) | growth at 10 µM (OVCAR-3) | GI50 (T47D) | GI50 (786-0) | other results |
| --- | --- | --- | --- | --- | --- | --- | --- | --- | --- | --- | --- | --- | --- | --- | --- | --- | --- | --- | --- | --- | --- |
| CC(C)=CCC/C(C)=C/CC/C(C)=C/CC[C@]1(C)CCc2c3c(cc(C)c2O1)OCN(CCCCCCO)C3 | 92.5% | -74.7% | -94.5% | -28.4% | 1.24 µM | -39.7% | 2.06 µM | -24.5% | 1.52 µM | -95.6% | 62.4% | > 20 µM | -22.3% | 0.72 µM | -66.3% | 35.4% | 0.629 µM | -61.6% | 1.76 µM | 1.74 µM | GI50 (HCT-15): 1.1 µM |
| CC(C)=CCC/C(C)=C/CC/C(C)=C/CC[C@]1(C)CCc2c3c(c(C)c(C)c2O1)OCN(CCCCO)C3 | 100% | 97.2% | 75% | 37.9% | 8.37 µM | 78.8% | 7.98 µM | 72.2% | 8.83 µM | 78.2% | 95.8% | > 20 µM | 93.5% | 2.87 µM | -16.1% | 91.9% | 2.53 µM | 79.9% | > 10 µM | > 10 µM | GI50 (HCT-15): 4.8 µM |
